The list is not random: actives were taken first. Their share in the collection is about 3.4%.
Redox H2O2 prof = compounds producing H2O2 with reducing agent – biochemical, NIH compound library profiling, artefact control for MLSCN library redox annotation, primary screen | DTT-dependent redox cycling H2O2, phenol red/HRP absorbance; 100% = 100 µM peroxide control, 0% = buffer | activation, % at 10 µM | 0.03% of 200,000 active | AID 878;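 active = activation of at least 50% relative to the plate's high and low controls in the primary single-dose screen; inactive = activation below 50%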;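 note: compound incubated with DTT at 0.8 mM final as the reducing agent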
Mdm2 ligase inh = blocks human Mdm2 ubiquitin ligase activity; signal enhancement, % at 5 µM; Q00987; cell-based MDM2 ubiquitination luciferase reporter, 2 h; 0 = plate control, 100 = twice control, blank-subtracted; AID 1230; 0.11% of 210,000 active;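 active = signal enhancement of 30% or more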;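 note: luminescence tracks abundance of the self-degrading MDM2-luciferase fusion protein; higher signal means inhibition of MDM2 E3 ligase activity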
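Material: Stable MDM2–luciferase fusion reporter cells | Amount: 2000 cells seeded into each well | Dosing: One concentration, 5 µM, with 0.2% DMSO | Incubation: 4 h cell settling then 2 h compound exposure, 37 °C | Measured by: Luciferase luminescence | Read-out basis: % enhancement relative to plate controls after blank subtraction | Benchmarks: Control and blank well means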
Cl transport mod = modulates chloride dependent transport by human KCC2 | Q9H2X9 | KCC2 cells, thallium flux FluoZin-2 fluorescence | B-score of Tl+ flux slope (higher = more flux/activation; lower = inhibition) at 10 µM | 2.2% of 190,000 active | AID 1456;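 active = thallium flux slope and its plate-corrected score both differing from the plate sample mean at a set confidence after two filtering rounds, in either direction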;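 note: slope of fluorescence scaled to starting intensity during 10 to 20 s after thallium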
p97 ATPase inh = blocks human p97 ATPase activity; recombinant p97 ATPase, Kinase-Glo ATP luminescence, 3 h; inhibition, % at 8 µM; 0.42% of 220,000 active; AID 1481; in the data active = inhibition above about 15%;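 note: 0% = DMSO vehicle and 100% = wells lacking enzyme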
Target sequence (P55072 whole entry, looked up): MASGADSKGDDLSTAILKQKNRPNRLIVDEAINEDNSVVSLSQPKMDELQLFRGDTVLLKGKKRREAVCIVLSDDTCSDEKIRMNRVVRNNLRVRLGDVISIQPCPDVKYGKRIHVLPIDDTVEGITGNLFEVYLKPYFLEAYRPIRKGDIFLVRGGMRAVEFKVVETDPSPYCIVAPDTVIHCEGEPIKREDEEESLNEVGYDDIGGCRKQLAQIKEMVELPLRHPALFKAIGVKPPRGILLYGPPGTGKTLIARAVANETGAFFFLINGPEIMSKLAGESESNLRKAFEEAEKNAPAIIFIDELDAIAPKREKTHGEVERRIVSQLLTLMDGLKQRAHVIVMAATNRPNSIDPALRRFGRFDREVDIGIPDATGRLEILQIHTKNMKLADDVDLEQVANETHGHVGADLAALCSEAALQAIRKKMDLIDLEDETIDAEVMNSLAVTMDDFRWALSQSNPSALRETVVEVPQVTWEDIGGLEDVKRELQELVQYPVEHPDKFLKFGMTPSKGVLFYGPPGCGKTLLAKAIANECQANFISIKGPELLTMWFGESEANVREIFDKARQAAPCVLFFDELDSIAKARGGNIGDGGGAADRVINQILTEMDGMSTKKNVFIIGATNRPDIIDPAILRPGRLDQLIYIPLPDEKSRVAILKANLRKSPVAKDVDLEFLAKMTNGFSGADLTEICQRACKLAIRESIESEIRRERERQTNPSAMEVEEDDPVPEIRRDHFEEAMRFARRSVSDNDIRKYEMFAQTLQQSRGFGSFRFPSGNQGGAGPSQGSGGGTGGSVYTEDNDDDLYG
PKD1 kinase inh = PKD1 (human) kinase inhibition. inhibition, % (no concentration beside the values). AID 797. PKD1 kinase fluorescence polarization assay. 0.056% of 200,000 active; in the data active = inhibition above about 50%
ROMK primary = modulates human ROMK potassium channel activity. Tet-inducible ROMK, thallium flux fluorescence; actives lie on both sides. B-score at 10 µM. 2% of 130,000 active. P48048;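 active = signal ratio slope over the read window, or its plate-corrected B-score, at least 3 SD from the plate mean, either direction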;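 note: B-score of the F/F0 ratio slope over 7 to 12 s after thallium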
KCC2 sec1 = confirmation of human KCC2 transport modulators; HEK293-KCC2, thallium flux, FluoZin2 fluorescence; stronger effect = higher value; normalised thallium flux (F/F0 slope) at 10 µM; 15% of 3,700 active; shares compounds with Cl transport mod;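 active = thallium flux slope above the same plate's solvent-only control mean plus 3 SD; inconclusive = the two replicate wells disagree; inactive = no significant difference from solvent-only control wells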
KCC2 bumet counter = thallium flux despite bumetanide block in KCC2 cells, secondary assay 3 | shares compounds with Cl transport mod | normalized thallium flux at 10 µM | 49% of 3,700 active | HEK293-KCC2 + bumetanide/ouabain, thallium flux FluoZin2; stronger effect = higher value;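 active = thallium entry rate above the same plate's blocked-transporter control wells by more than 3 SD; inconclusive = the two repeat wells disagree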;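 note: raw slope of fluorescence over initial fluorescence between 10 and 20 s after thallium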
KCC2 sec2 = KCC2 (human) modulation, second secondary assay; shares compounds with Cl transport mod; HEK293-KCC2, thallium flux FluoZin2 fluorescence; actives lie on both sides; F/F0 rise rate, 10–20 s post-thallium; normalized thallium flux at 10 µM; 23% of 3,700 active; AID 1715;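 active = thallium flux slope more than 3 SD above or below the plate's solvent-only control mean, mostly below; inconclusive = the two repeat wells disagreed; inactive = no significant shift from solvent-only controls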;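 note: raw slope with 0.1% DMSO as baseline and bumetanide as block control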
HEK293 Tl flux = counter-screen for KCC2 modulators: effect in parental HEK293 cells. shares compounds with Cl transport mod. thallium flux FluoZin2, ouabain; baseline-ratio fluorescence slope, 10–20 s after thallium. thallium flux rate (normalised fluorescence) at 10 µM. 46% of 3,700 active;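 active = thallium flux rate significantly above the same plate's solvent-only control wells, beyond their mean plus 3 SD; inconclusive = the two replicate wells gave conflicting results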
KCC2 ouabain = confirmation of human KCC2 modulators with ouabain | HEK293-KCC2, thallium flux FluoZin2 fluorescence; bidirectional: low = inhibitor, high = activator | raw Tl+ flux slope (below DMSO = inhibition, above = activation) at 10 µM | 48% of 3,700 active | shares compounds with Cl transport mod;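 active = thallium flux slope beyond 3 SD from same-plate DMSO control mean in most replicates, usually higher, sometimes lower; inconclusive = repeat tests gave conflicting results; inactive = no significant difference from controls in most replicates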;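 note: slope of initial-normalized fluorescence between seconds 10 and 20 after thallium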
HEK293 Tl flux2 = acts in parental HEK cells, second KCC2 counter-screen; shares compounds with Cl transport mod; HEK293 parental, thallium flux FluoZin-2 fluorescence slope; thallium flux slope at 10 µM; 33% of 3,700 active;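 active = thallium flux slope above the same plate's solvent-control mean plus 3 SD in both duplicate wells; inconclusive = duplicate wells that disagreed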;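 note: run without ouabain in cells lacking the KCC2 cotransporter; slope of fluorescence scaled to its starting value between 10 and 20 s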
The depositor's hits bear a star; u = inconclusive; x = no result shown.

SMILES	Redox H2O2 prof	Mdm2 ligase inh	Cl transport mod	p97 ATPase inh	PKD1 kinase inh	ROMK primary	KCC2 sec1	KCC2 bumet counter	KCC2 sec2	HEK293 Tl flux	KCC2 ouabain	HEK293 Tl flux2
COc1ccc2c(c1)n([O-])c1c([n+]2=O)CCC1	x	x	0.47	4	x	0.027	x	x	x	x	x	x
O=C(NC(=S)Nc1ccc(-c2nc3ncccc3o2)cc1)c1ccccc1F	-2	x	4.7*	6	2	0.012	0.0081	0.013*	0.033	0.011*	u	0.011
C/C(=N\NC(=O)c1cccnc1)c1cc2ccccc2o1	0	-11	8.5*	2	-4	1.1	0.0077	0.027*	0.032	0.012*	u	u
Cc1ccc(C(=O)/C=C/Nc2ccccc2C(N)=O)cc1	2	-74	-3.3*	-12	-2	x	0.017	0.0065*	u	0.007	0.015	0.01
O=C(CSc1nnnn1Cc1ccccc1)c1ccccc1	1	3	-3.2*	2	1	x	0.0069	0.0056	0.027	0.0069	u	0.009
COCCn1nnnc1C(c1ccc(C)cc1)N1CCN(Cc2ccc3c(c2)OCO3)CC1 (centres undefined)	-2	5	-0.031	3	-3	x	x	x	x	x	x	x
Cc1ccsc1/C=N/n1c(-c2ccccc2)n[nH]c1=S	0	-4	9.8*	1	8	0.97	0.014*	0.039*	0.036	0.015*	u	0.013*
COc1ccccc1CN(Cc1nc2ccccc2c(=O)[nH]1)S(=O)(=O)c1ccc(C)cc1	0	-13	x	-1	-2	-0.43	0.0094	0.0059	0.03	0.0071	0.019	0.01
O=S(=O)(NCc1csc(-c2cccs2)n1)c1cccc(C(F)(F)F)c1	x	-5	-5.4*	-7	x	x	u	0.0036	0.019*	0.0058*	0.01*	u
O=C(NNC(=O)c1ccc(Cl)cc1Cl)c1csc(-c2cccnc2)n1	x	-16	8.1*	5	x	x	0.0059	0.018*	0.033	0.015*	u	0.018*
COc1ccc(NC(=O)Cn2c(=O)c(C)nc3ccccc32)cc1Cl	x	-4	-0.34	3	x	x	x	x	x	x	x	x
O=C(CSc1nc2cc(Cl)ccc2s1)c1ccco1	-2	-25	13*	6	-5	x	0.025*	0.036*	0.043*	0.03*	0.036*	0.033*
O=C(c1cc([N+](=O)[O-])ccc1N1CCCCC1)N1CCc2ccccc21	0	-17	-1.5	1	3	x	x	x	x	x	x	x
Cc1cc2cc(CN(Cc3ccco3)C(=O)C3CCCCC3)c(=O)[nH]c2cc1C	0	-15	x	-3	2	-0.042	x	x	x	x	x	x
Cc1ccc(OC(=S)Nc2ccc(F)cc2)cc1	1	-10	x	-3	-11	-0.82	x	x	x	x	x	x
CCOC(=O)N1CCN(Cc2nc(N)nc(Nc3ccc(Oc4ccccc4)cc3)n2)CC1	-3	0	-4.1*	-3	1	x	0.0065	0.0038	0.028	0.0073	0.017	0.0096
COc1cc(NC(=O)c2ccc(C)cc2)c(OC)cc1NC(=O)CN1CCOCC1	0	-2	-0.16	1	-16	x	x	x	x	x	x	x
COc1ccc(C(=O)Nc2ccc(O)c3c(=O)cc(-c4cccc(Cl)c4)oc23)cc1	x	13	-0.28	x	x	x	x	x	x	x	x	x
Cc1cc(NC(=O)CS(=O)(=O)c2cn(Cc3ccccc3Cl)c3ccccc23)no1	3	-2	-2.9*	6	-7	x	0.0063	0.004	u	0.006*	0.015*	u
Cc1cccc(NC(=O)Cn2c(O)c(N=NC(N)=S)c3ccccc32)c1	x	x	0.39	12	x	x	x	x	x	x	x	x
CC(C)c1ccc(NC(=O)c2csnn2)cc1	2	-57	6.7*	3	-12	-0.83	0.016	0.0042	0.029	0.007	0.015	0.0098
O=[N+]([O-])c1cc(C(F)(F)F)ccc1N1CCCNCC1	1	-17	-0.013	-4	2	-1.1	x	x	x	x	x	x
O=S1(=O)CCN2C(=N1)Sc1c2ccc2c1CCCC2	-1	-24	7.7*	1	-9	x	0.0098	0.0053	0.033	0.0072	0.022	0.01
O=C(NCCCCc1ccccc1)C1CC(c2ccc(C(F)(F)F)cc2)=NO1 (centres undefined)	x	20	-0.36	x	x	x	x	x	x	x	x	x
CCCOC(=O)C1=C(C)NC(=O)NC1c1ccc(Br)s1 (centres undefined)	0	-1	-0.13	4	-3	x	x	x	x	x	x	x
SMILES	Redox H2O2 prof	Mdm2 ligase inh	Cl transport mod	p97 ATPase inh	PKD1 kinase inh	ROMK primary	KCC2 sec1	KCC2 bumet counter	KCC2 sec2	HEK293 Tl flux	KCC2 ouabain	HEK293 Tl flux2
S=C(NCc1ccco1)Nc1ccccc1	0	-1	-1.6	9	0	x	x	x	x	x	x	x
CC(C)(C)NC(=O)C(c1cccs1)N(CC1CCCO1)C(=O)c1ccc(-c2ccccc2)[nH]1 (centres undefined)	0	-19	-6.6*	4	-1	x	0.0088	0.0066	0.022*	0.0055	0.01*	0.0091
COc1ccccc1/C=C/C=N/n1c(-c2ccc(F)cc2)n[nH]c1=S	x	-3	5.3*	-6	x	-0.13	0.01	0.015*	0.034	0.011*	0.023	0.011
O=C(CCS(=O)(=O)Cc1ccccc1)Nc1nc2c(s1)CCCC2	0	-4	x	-7	-3	0.21	0.0056	0.0046	0.022*	0.0075	u	0.01
CCOc1ccc(C(=O)N[C@H](C(=O)Nc2cccc(S(=O)(=O)N3CCCCC3)c2)C(C)C)cc1	1	-2	-1.5	3	-5	-0.57	x	x	x	x	x	x
CO/N=C\Cc1oc(=O)c(NC(=O)c2ccccc2)cc1C(=O)OC	0	-6	-1.2	-1	-1	0.84	x	x	x	x	x	x
COC(=O)c1sccc1NS(=O)(=O)c1ccc(OC)cc1	0	24	x	8	-1	1.1	0.0073	0.013*	0.035	0.012*	u	0.015*
CN(CC(=O)Nc1ccc(S(=O)(=O)N2CCCC2)cc1)Cc1cccc(Cl)c1Cl	-1	-1	-0.55	-8	12	0.21	x	x	x	x	x	x
